The test system of assay [1] is A549. Briefly: Cytotoxicity against human A549 cells. It is filed as functional, cell-based. In a few lines: (§1)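 Test samples were dissolved in DMSO and diluted into culture medium to a final DMSO level of ≤1% (v/v). Human lung carcinoma A-549 and breast adenocarcinoma MCF-7 lines were used. Cell culture and the remaining steps followed an earlier published protocol.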

Assay [2] deals with MCF7. Briefly: Cytotoxicity against human MCF7 cells. It is filed as functional, cell-based. In a few lines:
as §1

Structures are written as SMILES. Values after ≈ are worked out from the molar mass of the structure shown.

One may read the EC50 as the midpoint of the concentration-response curve. Low readings indicate higher potency in that assay, high ones lower potency in that assay.

`C/C=C(/C)C(=O)O[C@@H]1c2c(C)coc2C[C@]23O[C@H]2CC[C@H](C)[C@@]13C`: the results for the concentration giving a half-maximal response (EC50) in assay [1] and in assay [2] were 9.4 µg/mL (≈ 28.4 µM) and more than 20 µg/mL, respectively.

Regarding `Cc1coc2c1[C@@H](O)[C@]1(C)[C@@H](C)CC[C@@H]3O[C@@]31C2`, the EC50 in assay [1] and in assay [2] was not below 20 µg/mL throughout.

Take `Cc1cc2c(C)coc2c2c1CCCC2C` (stereo not drawn) [FARFUGIN A]: the EC50 in assay [1] was 10.9 µg/mL (≈ 50.9 µM); in assay [2], 13.6 µg/mL (≈ 63.5 µM).

Turning to `C/C=C(/CO)C(=O)O[C@@H]1c2c(C)coc2C[C@@]23O[C@@H]2CC[C@H](C)[C@@]13C`, the EC50 is more than 20 µg/mL in assay [1] and 17.3 µg/mL (≈ 49.9 µM) in assay [2].

Take `CC(C=O)C1=C[C@@]2(C)C(=CC1=O)[C@H](O)CC[C@@H]2C` (mixture of isomers): the EC50 in assay [1] was 18.4 µg/mL; in assay [2] it was more than 20 µg/mL.

With `Cc1coc2cc3c(c(C)c12)[C@@H](C)CC[C@@H]3O`, the EC50 in assay [1] was 13.8 µg/mL (≈ 59.9 µM); in assay [2], 15.2 µg/mL (≈ 66 µM).

Take `C/C=C(/C)C(=O)O[C@H]1c2c(C)coc2C[C@H]2C(=O)CC[C@H](C)[C@]21C`: the EC50 in assay [1] and in assay [2] was not below 20 µg/mL throughout.

Regarding `Cc1cc2c(C)coc2cc1[C@H](C)CCC=O`, the EC50 is 10 µg/mL (≈ 43.4 µM) in assay [1] and more than 20 µg/mL in assay [2].

With `Cc1coc2cc3c(c(C)c12)[C@@H](C)CCC3=O`, the half-maximal effective concentration (EC50) in assay [1] stood at 11.9 µg/mL (≈ 52.1 µM); in assay [2], 15.2 µg/mL (≈ 66.6 µM).

For the origin of these results see ChEMBL document CHEMBL1141261, “Eremophilane sesquiterpenes from Ligularia macrophylla” (J Nat Prod, 2007).
